Results reported in article PMC7745752 (The Journal of General Physiology, 2020).
Positions count from the first letter of the chain named.

What was measured:
[1] = tested on: TRPV3 C-terminal double and triple mutants (E682Q, E689Q, D727N combinations); experiment: cell-based Ca2+ assay; set-up: species or system mouse; details: pH 7.4 vs pH 5.6
Outline: (§1)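 Mouse TRPV3 (WT or mutant) was transfected into HEK293 cells in 96-well plates. Cells were loaded with 5 µM Fluo-4/AM, 0.02% Pluronic F-127 and 0.1% BSA in HEPES ECS (pH 7.4) at 37°C for 60 min, with 2 mM probenecid throughout. 2-APB was added once per well in ECS, or in Mes acidic solution giving final pH 5.6. AUC was normalized to the plate maximum, and EC50 at each pH came from a Hill fit.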

WT mouse TRPV3 [2] = molecular target: T1, WT mouse TRPV3 (Mus musculus, UniProt Q8K424); experiment: cell-based Ca2+ assay; details: pH 7.4 vs pH 5.6
T1 sequence (Q8K424 1-791): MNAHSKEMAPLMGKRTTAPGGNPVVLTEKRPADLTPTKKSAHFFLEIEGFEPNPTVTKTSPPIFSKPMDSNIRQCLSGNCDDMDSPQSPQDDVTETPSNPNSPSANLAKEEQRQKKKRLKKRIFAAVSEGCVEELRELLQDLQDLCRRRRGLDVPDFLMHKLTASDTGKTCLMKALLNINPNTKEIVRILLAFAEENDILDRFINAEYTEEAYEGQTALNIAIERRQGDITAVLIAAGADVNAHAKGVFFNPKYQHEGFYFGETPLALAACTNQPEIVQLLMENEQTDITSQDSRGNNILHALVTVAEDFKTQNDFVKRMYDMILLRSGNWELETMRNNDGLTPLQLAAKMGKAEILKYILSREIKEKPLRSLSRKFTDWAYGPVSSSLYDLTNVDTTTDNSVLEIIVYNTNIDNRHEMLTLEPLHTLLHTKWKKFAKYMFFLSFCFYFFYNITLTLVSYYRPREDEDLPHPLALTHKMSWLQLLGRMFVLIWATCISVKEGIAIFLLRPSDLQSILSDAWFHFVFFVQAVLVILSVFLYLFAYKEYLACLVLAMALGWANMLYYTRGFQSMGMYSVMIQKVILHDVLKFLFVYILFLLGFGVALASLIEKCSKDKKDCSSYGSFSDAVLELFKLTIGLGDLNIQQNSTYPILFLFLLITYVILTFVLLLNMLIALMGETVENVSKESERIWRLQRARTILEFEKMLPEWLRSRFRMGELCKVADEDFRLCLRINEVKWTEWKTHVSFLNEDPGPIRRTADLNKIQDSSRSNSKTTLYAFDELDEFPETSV
Outline: as §1

[3] = molecular target: T2, TRPV3 E682Q/E689Q/D727N (QQN) (Mus musculus, UniProt Q8K424, D727N/E682Q/E689Q); experiment: whole-cell voltage-clamp recording in transfected HEK293 cells; type: cell-based
T2 sequence (Q8K424 1-791 E682Q/E689Q/D727N): T1 sequence (Q8K424 1-791) with E682Q, E689Q, D727N

[4] = molecular target: T2, TRPV3 E682Q/E689Q/D727N (QQN); experiment: cell-based Ca2+ assay
Outline: as §1

TRPV3 E631A = molecular target: T3, TRPV3 E631A (Mus musculus, UniProt Q8K424, E631A); experiment: whole-cell voltage-clamp recording in transfected HEK293 cells; type: cell-based; details: n = 3
T3 sequence (Q8K424 1-791 E631A): T1 sequence (Q8K424 1-791) with E631A
Outline: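 Whole-cell clamp at 22–24°C of HEK293 cells transiently expressing mutant mouse TRPV3. Pipette: 140 mM CsCl, 1 EGTA, pH 7.2. Bath: nominally Ca2+-free. 30 µM 2-APB was perfused at pHe 7.4, then in pH 5.0 Mes-buffered solution. Ramps ran −100 to +100 mV over 200 ms every second from 0 mV holding. Current ratio pHe 5.0/7.4 was taken at ±100 mV.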

TRPV3 E689Q/D727N = molecular target: T4, TRPV3 E689Q/D727N (Mus musculus, UniProt Q8K424, D727N/E689Q); experiment: cell-based Ca2+ assay
T4 sequence (Q8K424 1-791 E689Q/D727N): T1 sequence (Q8K424 1-791) with E689Q, D727N
Outline: (§2)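 Ca2+ plate assay with FlexStation in HEK293 cells transiently expressing mutant mouse TRPV3. Fluo-4/AM loading was 5 µM for 60 min at 37°C in pH 7.4 ECS with probenecid; cells were then washed. Agonist was delivered robotically at varied concentrations, each well dosed once. Read-out was ex 494/em 525 nm at 0.67 Hz. AUC was normalized to the plate maximum, and EC50 was obtained by Hill fitting.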

WT mouse TRPV3 [5] = molecular target: T1, WT mouse TRPV3; experiment: whole-cell voltage-clamp recording in transfected HEK293 cells; type: cell-based; details: 300 µM carvacrol; for repeated stimulations needed to approach the maximal response: 30-s applications
Outline: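 Sensitization by intracellular pH: 300 µM carvacrol was applied repeatedly in whole-cell mode to HEK293 cells expressing mouse TRPV3. External solution was pH 7.4, nominally Ca2+-free. pHi was set to 7.2, 6.5 or 6.0 by CsCl/EGTA pipette solutions. The stimulation reaching maximal response was noted. Temperature was 22–24°C.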

TRPV3 E682Q/D727N = molecular target: T5, TRPV3 E682Q/D727N (Mus musculus, UniProt Q8K424, D727N/E682Q); experiment: cell-based Ca2+ assay
T5 sequence (Q8K424 1-791 E682Q/D727N): T1 sequence (Q8K424 1-791) with E682Q, D727N
Outline: as §2

Row | Structure (SMILES) | ratio for 2-APB EC50 values obtained at pH 7.4 and pH 5.6 [1] | ratio for 2-APB EC50 values obtained at pH 7.4 and pH 5.6 (WT mouse TRPV3 [2]) | delay in current development after the addition of 2-APB ([3]; 5 µM 2-APB, pHe 6.5, nominally Ca2+-free bath) | ratio for 2-APB EC50 values obtained at pH 7.4 and pH 5.6 ([4]; pH 7.4 vs pH 5.6) | 5.0:7.4 pH ratio of 2-APB-evoked current (TRPV3 E631A; +100 mV) | 5.0:7.4 pH ratio of 2-APB-evoked current (TRPV3 E631A; −100 mV) | EC50 (TRPV3 E689Q/D727N) | stimulation at which the highest level of response was reached ([3]; 300 µM carvacrol, 30-s applications, pHi 7.2, external pH 7.4) | EC50 [4] | repeated stimulations needed to approach the maximal response (WT mouse TRPV3 [5]; pHi 6.0, external pH 7.4) | repeated stimulations needed to approach the maximal response (WT mouse TRPV3 [5]; pHi 7.2, external pH 7.4) | decrease of carvacrol-evoked TRPV3 current by pH 5.5 compared with pH 7.4 (WT mouse TRPV3 [5]; presensitized cells, +80 mV, nominally Ca2+-free bath) | EC50 (TRPV3 E682Q/D727N)
1 | NCCOB(c1ccccc1)c1ccccc1 [2-APB, 2-aminoethoxydiphenyl borate] | < 4.6 | ~15 | ~30 s | 0.92 | 0.98 ± 0.09 | 1.02 ± 0.03 | – | – | – | – | – | – | –
2 | Cc1ccc(C(C)C)cc1O [carvacrol] | – | – | – | – | – | – | 60.2 ± 3.2 µM | first stimulation | 119 ± 7.6 µM | five | ~14 | ~50% | 197 ± 7.8 µM
